Here are results for four compounds from ChEMBL document CHEMBL3352671, “Inhibitory and mechanistic investigations of oxo-lipids with human lipoxygenase isozymes” (Bioorg Med Chem, 2014).

Molecules are shown by their SMILES. Active and inactive are the calls of the source. The calls are words filed in the database; no cut-off is given here.

Assay [1] is described as follows: Inhibition of soybean 15-lipoxygenase-1 by UV-visible spectrophotometry. Also noted: species or system Glycine max. A digest of the protocol:
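Soybean 15-LOX-1 (~2 nM) was assayed in 100 mM borate pH 9.2, 0.01% Triton X-100, 10 μM AA, stirred 2 mL at 23°C. Conjugated diene was read at 234 nm.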

Assay [2] concerns the target T1, Polyunsaturated fatty acid lipoxygenase ALOX12 (Homo sapiens, UniProt P18054).
T1 sequence (P18054 whole entry): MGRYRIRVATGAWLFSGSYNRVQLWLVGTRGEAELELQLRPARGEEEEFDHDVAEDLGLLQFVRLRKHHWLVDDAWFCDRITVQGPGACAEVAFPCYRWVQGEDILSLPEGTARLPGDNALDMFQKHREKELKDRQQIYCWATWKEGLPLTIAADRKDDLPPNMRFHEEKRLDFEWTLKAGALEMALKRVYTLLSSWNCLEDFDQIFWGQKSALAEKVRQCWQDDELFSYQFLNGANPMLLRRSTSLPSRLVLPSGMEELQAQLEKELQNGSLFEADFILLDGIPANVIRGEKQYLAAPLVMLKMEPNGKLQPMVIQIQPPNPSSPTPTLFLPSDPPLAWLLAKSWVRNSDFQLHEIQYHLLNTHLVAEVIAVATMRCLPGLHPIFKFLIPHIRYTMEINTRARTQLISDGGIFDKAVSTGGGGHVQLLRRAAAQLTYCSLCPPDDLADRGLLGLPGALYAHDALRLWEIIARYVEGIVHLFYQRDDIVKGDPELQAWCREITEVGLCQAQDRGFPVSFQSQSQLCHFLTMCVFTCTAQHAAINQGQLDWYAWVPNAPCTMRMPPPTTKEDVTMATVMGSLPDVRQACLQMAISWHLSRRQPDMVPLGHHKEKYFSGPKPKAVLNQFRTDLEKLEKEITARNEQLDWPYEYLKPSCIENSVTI
Put plainly: Inhibition of human platelet 12-lipoxygenase by UV-visible spectrophotometry. A digest of the protocol: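 h12-LOX (~100 nM total protein) in 25 mM HEPES pH 8.0, 0.01% Triton X-100, 10 μM AA, run as stirred 2 mL reactions at 23°C. Diene formation was read at 234 nm.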

For assay [3], the target named is T2, Polyunsaturated fatty acid lipoxygenase ALOX12 (Homo sapiens) (UniProt P18054).
T2 sequence (whole entry): T1 sequence (P18054 whole entry)

In assay [4] the target is T2, Polyunsaturated fatty acid lipoxygenase ALOX12 (Homo sapiens). This is another data set of the same source.
The target of assay [5] is T3, Polyunsaturated fatty acid lipoxygenase ALOX15 (Homo sapiens, UniProt P16050).
T3 sequence (P16050 whole entry): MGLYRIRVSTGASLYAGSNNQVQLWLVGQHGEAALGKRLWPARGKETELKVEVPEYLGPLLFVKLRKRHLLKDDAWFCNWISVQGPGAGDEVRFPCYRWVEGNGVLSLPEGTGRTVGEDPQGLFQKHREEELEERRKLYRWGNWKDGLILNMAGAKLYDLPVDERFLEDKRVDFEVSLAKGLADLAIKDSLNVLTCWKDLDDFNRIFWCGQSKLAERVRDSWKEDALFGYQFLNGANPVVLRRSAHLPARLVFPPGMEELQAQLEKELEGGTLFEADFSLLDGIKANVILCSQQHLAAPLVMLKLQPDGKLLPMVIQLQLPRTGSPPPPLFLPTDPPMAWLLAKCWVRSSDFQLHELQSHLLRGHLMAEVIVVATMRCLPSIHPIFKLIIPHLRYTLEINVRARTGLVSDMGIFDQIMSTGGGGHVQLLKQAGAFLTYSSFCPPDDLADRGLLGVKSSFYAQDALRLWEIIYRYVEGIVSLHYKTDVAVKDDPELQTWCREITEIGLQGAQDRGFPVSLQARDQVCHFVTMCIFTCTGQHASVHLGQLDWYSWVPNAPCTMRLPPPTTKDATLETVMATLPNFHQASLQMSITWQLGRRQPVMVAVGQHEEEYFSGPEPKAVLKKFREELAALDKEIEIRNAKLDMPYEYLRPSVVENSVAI
The assay can be described thus: Inhibition of human reticulocyte 15-lipoxygenase-1 by UV-visible spectrophotometry. A digest of the protocol: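 Purified h15-LOX-1 (~60 nM total protein) in stirred 2 mL reactions at 23°C, 25 mM HEPES pH 7.5, 0.01% Triton X-100, 10 μM AA. Rate followed as conjugated diene formation at 234 nm. IC50 from at least five inhibitor concentrations by hyperbolic saturation fit, triplicate. Weak inhibitors approximated from one-point screen at 25 μM (triplicate).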

The target in assay [6] is T4, Polyunsaturated fatty acid lipoxygenase ALOX15B (Homo sapiens, UniProt O15296).
T4 sequence (O15296 whole entry): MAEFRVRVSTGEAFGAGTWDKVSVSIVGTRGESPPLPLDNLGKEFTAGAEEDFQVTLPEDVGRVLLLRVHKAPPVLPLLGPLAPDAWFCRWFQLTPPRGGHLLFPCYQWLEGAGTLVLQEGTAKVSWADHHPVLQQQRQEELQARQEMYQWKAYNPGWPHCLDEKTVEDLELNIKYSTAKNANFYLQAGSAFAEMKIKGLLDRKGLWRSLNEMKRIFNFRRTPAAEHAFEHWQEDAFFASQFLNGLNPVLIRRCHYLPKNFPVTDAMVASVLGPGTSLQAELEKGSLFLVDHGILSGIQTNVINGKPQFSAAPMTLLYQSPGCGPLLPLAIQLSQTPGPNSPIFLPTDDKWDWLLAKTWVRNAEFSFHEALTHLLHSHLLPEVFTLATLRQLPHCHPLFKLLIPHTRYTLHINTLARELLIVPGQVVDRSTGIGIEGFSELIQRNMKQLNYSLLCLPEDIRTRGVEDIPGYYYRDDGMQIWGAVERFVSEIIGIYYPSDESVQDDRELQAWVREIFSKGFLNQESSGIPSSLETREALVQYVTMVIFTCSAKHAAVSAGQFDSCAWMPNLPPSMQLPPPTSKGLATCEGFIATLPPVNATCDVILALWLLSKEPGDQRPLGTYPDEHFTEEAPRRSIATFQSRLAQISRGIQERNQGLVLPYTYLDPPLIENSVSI
Put plainly: Inhibition of human reticulocyte 15-lipoxygenase-2 by UV-visible spectrophotometry. The settings on record: in the assay text read “epithelial” for “reticulocyte”. Put shortly:
(§1)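 Enzyme was h15-LOX-2 (~200 nM) or rabbit 15-LOX (~50 nM), in 25 mM HEPES pH 7.5, 0.01% Triton X-100, 10 μM AA, stirred 2 mL at 23°C. Product was monitored at 234 nm.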

The target in assay [7] is T5, Polyunsaturated fatty acid 5-lipoxygenase (Homo sapiens, UniProt P09917).
T5 sequence (P09917 whole entry): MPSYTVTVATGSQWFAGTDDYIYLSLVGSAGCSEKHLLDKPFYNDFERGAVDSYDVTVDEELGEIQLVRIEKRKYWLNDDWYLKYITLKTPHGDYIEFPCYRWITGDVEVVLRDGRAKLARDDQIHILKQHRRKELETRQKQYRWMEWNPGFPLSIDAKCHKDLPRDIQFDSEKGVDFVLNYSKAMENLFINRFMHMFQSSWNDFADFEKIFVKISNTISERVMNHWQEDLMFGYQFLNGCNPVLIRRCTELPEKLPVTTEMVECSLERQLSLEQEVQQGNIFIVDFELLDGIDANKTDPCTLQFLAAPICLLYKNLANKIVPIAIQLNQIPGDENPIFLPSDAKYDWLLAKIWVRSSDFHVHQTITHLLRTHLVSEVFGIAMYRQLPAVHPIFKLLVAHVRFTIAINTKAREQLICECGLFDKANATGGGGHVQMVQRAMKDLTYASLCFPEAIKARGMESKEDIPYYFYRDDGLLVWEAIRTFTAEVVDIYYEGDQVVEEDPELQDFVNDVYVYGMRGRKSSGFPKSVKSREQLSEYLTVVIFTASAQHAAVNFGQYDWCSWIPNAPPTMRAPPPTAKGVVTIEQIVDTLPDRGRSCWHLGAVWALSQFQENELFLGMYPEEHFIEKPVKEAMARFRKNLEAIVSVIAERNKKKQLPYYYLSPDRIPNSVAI
Put plainly: Inhibition of human leukocyte 5-lipoxygenase by UV-visible spectrophotometry.

Assay [8] deals with T6, Polyunsaturated fatty acid lipoxygenase ALOX15 (Oryctolagus cuniculus, UniProt P12530).
T6 sequence (P12530 whole entry): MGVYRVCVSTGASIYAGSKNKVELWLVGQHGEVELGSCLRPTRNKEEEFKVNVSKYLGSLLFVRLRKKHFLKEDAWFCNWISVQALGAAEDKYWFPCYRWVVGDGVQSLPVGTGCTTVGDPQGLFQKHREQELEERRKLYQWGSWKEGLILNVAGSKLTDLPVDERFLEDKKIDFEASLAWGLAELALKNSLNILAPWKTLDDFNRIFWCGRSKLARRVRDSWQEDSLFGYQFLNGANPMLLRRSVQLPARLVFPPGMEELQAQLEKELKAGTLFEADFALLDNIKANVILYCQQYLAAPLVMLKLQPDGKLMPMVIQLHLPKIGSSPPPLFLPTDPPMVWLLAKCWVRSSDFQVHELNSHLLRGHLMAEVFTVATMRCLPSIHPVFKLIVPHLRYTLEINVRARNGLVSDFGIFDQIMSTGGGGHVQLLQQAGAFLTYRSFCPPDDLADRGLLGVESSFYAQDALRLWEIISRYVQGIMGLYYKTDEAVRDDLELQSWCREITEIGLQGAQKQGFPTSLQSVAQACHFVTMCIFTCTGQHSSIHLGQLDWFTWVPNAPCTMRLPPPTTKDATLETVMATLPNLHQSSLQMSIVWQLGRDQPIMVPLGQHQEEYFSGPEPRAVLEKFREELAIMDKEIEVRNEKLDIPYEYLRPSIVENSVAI
Put plainly: Inhibition of rabbit reticulocyte 15-LOX by UV-visible spectrophotometry. A digest of the protocol: as §1

Assay [9] has as its target T3, Polyunsaturated fatty acid lipoxygenase ALOX15. Put plainly: Irreversible inhibition of human reticulocyte 15-lipoxygenase-1 by assessed as equilibrium inhibitor constant. A digest of the protocol: (§2)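 Time-dependent inactivation: h15-LOX-1 or s15-LOX-1 was incubated on ice with neat oxo-lipid oil (no solvent) at ≥5 concentrations for varied times. Residual activity was then measured under the UV 234 nm assay conditions for each enzyme and compared with an enzyme-only control. ka was taken as the slope of ln(% activity) versus time, and Ki and k2 from a replot of ka versus [I].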

The next assay has as its system Glycine max. Put plainly: Irreversible inhibition of soybean 15-lipoxygenase-1. A digest of the protocol:
as §2

In general, IC50 refers to the concentration that gives 50% inhibition. Regarding `CCCCCC(=O)/C=C/C=C\C/C=C\C/C=C\CCCC(=O)O`, the IC50 in assay [1] was > 100 µM; in assay [2], 1 µM; in assay [5], > 25 µM; in assay [6], > 100 µM; in [7] (read-out: IC50), > 100 µM; in assay [8] it was > 50 µM. Further, in assay [3], the Kiuc turned out to be 2.1 µM. The compound also gave a Kic in assay [4] of 0.087 µM.

As for `CCCCC/C=C\CC(=O)/C=C/C=C\C/C=C\CCCC(=O)O`, the IC50 was > 100 µM in assay [1]; 8 µM in assay [2]; 3 µM in assay [5]; > 100 µM in assay [6]; > 50 µM in [7] (read-out: IC50); > 50 µM in assay [8]. For the same compound, the Ki in assay [9] was 36.8 µM.

Consider `CCCCC/C=C\C/C=C\C/C=C\C=C\C(=O)CCCC(=O)O` [5-OXO-ETE], for which the IC50 was > 100 µM in [1]; 15 µM in [2]; > 25 µM in [5]; > 100 µM in assay [6]; “Not Active” in assay [7]; > 25 µM in [8].

For `CCCCCC(=O)/C=C/C=C\CCCCCCCC(=O)O`, the IC50 in assay [1], in [2], in assay [5], in assay [6], in assay [7] (read-out: IC50) and in assay [8] was > 100 µM throughout. Besides, the inhibition entry in the assay on Glycine max is “inactive”.
